Published values gathered from unrelated publications.
FAAH: Fatty-acid amide hydrolase 1 (FAAH, Homo sapiens, UniProt O00519)
BDKRB1: B1 bradykinin receptor (BDKRB1, Homo sapiens, UniProt P46663)

Structure (SMILES) | target | test | setting | inhibition
COc1ccc(N(C)C(=O)Oc2nsnc2N2CCCCC2)cc1 | FAAH | enzyme activity, inhibitor | 10 µM, cell membranes | 17%
O=C(Nc1cccnn1)N1CCN([C@@H]2CCOc3cc(C(F)(F)F)ccc32)CC1 | Gastrin/cholecystokinin type B receptor (CCKBR, Homo sapiens, UniProt P32239) | cell-free assay | 20 µM | -15%
c1ccc(C(NCCNC(c2ccccc2)c2ccccc2)c2ccccc2)cc1 | BDKRB1 | cell-free assay | 10 µM | -4%
COCc1c(-c2cc3cc(C)cc(OC)c3s2)c2c(N)ncnn2c1CN1CCNC(=O)C1 | Prostaglandin G/H synthase 1 (PTGS1, Homo sapiens, UniProt P23219) | enzyme activity, inhibitor | 10 µM | -15%
C[C@H](C(=O)N[C@H]1COc2ccccc2[C@@H]1S(C)(=O)=O)c1ccc(F)cc1 | BDKRB1 | cell-free assay | 10 µM | 7%
CN(C(=O)Oc1nsnc1N1CCOCC1)C1CCCCCCC1 | FAAH | enzyme activity, inhibitor | 10 µM, cell membranes | 18%
C#Cc1n[nH]c2c(-c3cn([C@@H](C)c4ccccn4)c(=O)[nH]c3=O)cc(F)cc12 | Receptor-type tyrosine-protein kinase FLT3 (FLT3, Homo sapiens, UniProt P36888) | enzyme activity, inhibitor | 0.1 µM | 6.2%
COc1ccc(S(=O)(=O)N(CC(=O)NO)CC(C)C)cc1 | Stromelysin-1 (MMP3, Homo sapiens, UniProt P08254) | enzyme activity, inhibitor | 0.1 µM | 80%
